Assay results reported in ChEMBL document CHEMBL4177755, “Combating Drug-Resistant Fungi with Novel Imperfectly Amphipathic Palindromic Peptides” (J Med Chem, 2018).

What was measured:
Escherichia coli [1] = test: Antibacterial activity against Escherichia coli ATCC 25922 after 18 hrs in presence of FeCl3 by broth dilution method; assay type: functional; details: ATCC 25922, 18 h
Escherichia coli [2] = test: Antibacterial activity against Escherichia coli ATCC 25922 after 18 hrs in presence of CaCl2 by broth dilution method; assay type: functional; details: ATCC 25922, 18 h
Escherichia coli [3] = test: Antibacterial activity against Escherichia coli ATCC 25922 after 18 hrs in presence of KCl by broth dilution method; assay type: functional; details: ATCC 25922, 18 h
Candida albicans [4] = test: Antifungal activity against Candida albicans cgmcc 2.2086 in presence of NH4Cl by broth dilution method; assay type: functional
Candida albicans [5] = test: Fungicidal activity against fluconazole-resistant Candida albicans 17546 after 96 hrs; assay type: functional; details: Candida albicans, 17546, 96 h; read-out: MFC99.9
In short: (§1)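 After the 48 h, 28 °C broth microdilution in MOPS-buffered RPMI 1640 (inoculum (0.5−1) × 10^3 CFU/mL), 50 μL from each well was plated on YM agar for a further 48 h at 28 °C. MFC is the lowest concentration killing at least 99.9% of cells. Triplicate, three biological replicates.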

Candida albicans [6] = test: Antifungal activity against fluconazole-resistant Candida albicans 56452 after 48 hrs by broth microdilution method; assay type: functional; details: Candida albicans, 56452, 48 h
In short: (§2)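 Modified CLSI M27-A2 broth microdilution. Yeast at (0.5−1) × 10^3 CFU/mL in MOPS-buffered RPMI 1640 was mixed 1:1 with peptide serially diluted in 0.2% BSA and incubated 48 h at 28 °C. Absorbance was read at 492 nm; MIC is the lowest concentration inhibiting 95% of growth. Triplicate, three biological replicates.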

[7] = Cytotoxicity against HEK293T cells assessed as cell viability at 2 to 64 uM after 24 hrs by MTT assay relative to control; assay type: cell-based, HEK-293T; details: human, read-out: Activity
In short: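 MTT viability assay. RAW264.7 or HEK293T cells at (1.0−2.0) × 10^5 per well were exposed to a peptide concentration series for 24 h at 37 °C in 5% CO2. MTT was then added at 0.5 mg/mL final for 4 h; formazan was dissolved in DMSO and read at 570 nm. Results average three independent trials.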

Candida albicans [8] = test: Fungicidal activity against Candida albicans SP3903 after 96 hrs; assay type: functional; details: SP3903, 96 h, read-out: MFC99.9; in short: as §1
Candida albicans [9] = test: Antifungal activity against Candida albicans cgmcc 2.2086 in presence of ZnCl2 by broth dilution method; assay type: functional
Candida parapsilosis [10] = test: Fungicidal activity against Candida parapsilosis cgmcc 2.3989 after 96 hrs; assay type: functional; details: Lodderomyces parapsilosis, cgmcc 2.3989, 96 h; read-out: MFC99.9
In short: (§3)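 Wells from the 48 h, 28 °C RPMI 1640/MOPS microdilution plates were plated on YM agar and incubated a further 48 h at 28 °C. MFC is the lowest concentration killing at least 99.9% of cells. Run in triplicate with three biological replicates.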

Candida albicans [11] = test: Fungicidal activity against fluconazole-resistant Candida albicans 56452 after 96 hrs; assay type: functional; details: Candida albicans, 56452, 96 h; read-out: MFC99.9; in short: as §1
Candida albicans [12] = test: Antifungal activity against Candida albicans 14936 after 48 hrs by broth microdilution method; assay type: functional; details: Candida albicans, 14936, 48 h; in short: as §2
Candida albicans [13] = test: Antifungal activity against Candida albicans cgmcc 2.2086 in presence of CaCl2 by broth dilution method; assay type: functional
Staphylococcus aureus [14] = test: Bactericidal activity against Staphylococcus aureus ATCC 29213; assay type: functional; details: read-out: MBC99.9
In short: (§4)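 Wells from the 24 h, 37 °C MHB microdilution plates (bacteria at a final (0.5−1) × 10^5 CFU/mL; peptide diluted in 0.2% BSA) were plated on agar and incubated overnight. MBC is the lowest concentration killing >99.9% of cells. Each test was reproduced at least 3 times.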

Candida albicans [15] = test: Antifungal activity against Candida albicans isolated from alveolar fluid after 48 hrs by broth microdilution method; assay type: functional; in short: as §2
Candida albicans [16] = test: Fungicidal activity against Candida albicans 14936 after 96 hrs; assay type: functional; details: Candida albicans, 14936, 96 h; read-out: MFC99.9; in short: as §1
Escherichia coli [17] = test: Antibacterial activity against Escherichia coli ATCC 25922 after 24 hrs; assay type: functional; details: ATCC 25922, 24 h
In short: (§5)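 Broth microdilution. Mid-log bacteria in MHB at a final (0.5−1) × 10^5 CFU/mL were mixed with equal volumes of peptide serially diluted in 0.2% BSA. Plates were incubated 24 h at 37 °C and read at A492. MIC is the lowest concentration inhibiting 95% of growth. Each test was repeated at least 3 times.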

Candida albicans [18] = test: Antifungal activity against Candida albicans cgmcc 2.2086 in presence of NaCl by broth dilution method; assay type: functional
Salmonella typhimurium = test: Bactericidal activity against Salmonella typhimurium ATCC 14028; assay type: functional, Salmonella enterica subsp. enterica serovar Typhimurium; details: Salmonella enterica, read-out: MBC99.9; in short: as §4
[19] = Bactericidal activity against Salmonella pullorum ATCC 7913; assay type: functional, Salmonella enterica subsp. enterica serovar Pullorum; details: Salmonella enterica, read-out: MBC99.9; in short: as §4
Candida albicans [20] = test: Fungicidal activity against Candida albicans isolated from alveolar fluid after 96 hrs; assay type: functional; details: read-out: MFC99.9; in short: as §1
Candida parapsilosis [21] = test: Antifungal activity against Candida parapsilosis cgmcc 2.3989 after 48 hrs by broth microdilution method; assay type: functional; details: Lodderomyces parapsilosis, cgmcc 2.3989, 48 h
In short: (§6)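 Modified CLSI M27-A2 broth microdilution. Yeast were suspended in MOPS-buffered RPMI 1640 at a final (0.5−1) × 10^3 CFU/mL and mixed 1:1 with peptide serially diluted in 0.2% BSA. Plates were incubated 48 h at 28 °C and read at A492. MIC is the lowest concentration giving 95% inhibition. Run in triplicate with three biological replicates.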

Staphylococcus aureus [22] = test: Antibacterial activity against Staphylococcus aureus ATCC 29213 after 24 hrs; assay type: functional; details: ATCC 29213, 24 h
In short: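 Modified NCCLS broth microdilution. Mid-log bacteria at (0.5−1) × 10^5 CFU/mL in MHB were mixed 1:1 with peptide serially diluted in 0.2% BSA and incubated 24 h at 37 °C. Absorbance was read at 492 nm; MIC is the lowest concentration inhibiting 95% of growth. At least 3 repeats.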

Escherichia coli [23] = test: Antibacterial activity against Escherichia coli ATCC 25922 after 18 hrs in presence of ZnCl2 by broth dilution method; assay type: functional; details: ATCC 25922, 18 h
Candida albicans [24] = test: Fungicidal activity against Candida albicans SP3931 after 96 hrs; assay type: functional; details: SP3931, 96 h, read-out: MFC99.9; in short: as §1
Candida albicans [25] = test: Fungicidal activity against Candida albicans SP3902 after 96 hrs; assay type: functional; details: SP3902, 96 h, read-out: MFC99.9; in short: as §1
Candida tropicalis [26] = test: Fungicidal activity against Candida tropicalis cgmcc 2.1975 after 96 hrs; assay type: functional; details: cgmcc 2.1975, 96 h, read-out: MFC99.9; in short: as §3
Candida albicans [27] = test: Fungicidal activity against Candida albicans SP3876 after 96 hrs; assay type: functional; details: SP3876, 96 h, read-out: MFC99.9; in short: as §1
Escherichia coli [28] = test: Antibacterial activity against Escherichia coli 1005 after 24 hrs; assay type: functional; details: Escherichia coli, 1005, 24 h; in short: as §5
Pichia kudriavzevii = test: Antifungal activity against Candida krusei cgmcc 2.1857 after 48 hrs by broth microdilution method; assay type: functional; details: cgmcc 2.1857, 48 h; in short: as §6
Candida tropicalis [29] = test: Antifungal activity against Candida tropicalis cgmcc 2.1975 after 48 hrs by broth microdilution method; assay type: functional; details: cgmcc 2.1975, 48 h; in short: as §6
Candida albicans [30] = test: Fungicidal activity against fluconazole-resistant Candida albicans 56214 after 96 hrs; assay type: functional; details: Candida albicans, 56214, 96 h; read-out: MFC99.9; in short: as §1

| Substance | MIC (Escherichia coli [1]) [µM] | MIC (Escherichia coli [2]) [µM] | MIC (Escherichia coli [3]) [µM] | MIC (Candida albicans [4]) [µM] | MFC (Candida albicans [5]) [µM] | MIC95 (Candida albicans [6]) [µM] | viability at 24 h, up to 64 µM [7] [%] | MFC (Candida albicans [8]) [µM] | MIC (Candida albicans [9]) [µM] | MFC (Candida parapsilosis [10]) [µM] | MFC (Candida albicans [11]) [µM] | MIC95 (Candida albicans [12]) [µM] | MIC (Candida albicans [13]) [µM] | MBC (Staphylococcus aureus [14]) [µM] | MIC95 (Candida albicans [15]) [µM] | MFC (Candida albicans [16]) [µM] | MIC95 (Escherichia coli [17]) [µM] | MIC (Candida albicans [18]) [µM] | MBC (Salmonella typhimurium) [µM] | MBC [19] [µM] | also measured |
| --- | --- | --- | --- | --- | --- | --- | --- | --- | --- | --- | --- | --- | --- | --- | --- | --- | --- | --- | --- | --- | --- |
| H-FFRRFRRFF-NH2 | 8 | 32 | 8 | 8 | 8 | 16 | 70 to 80 | 16 | 32 | > 64 | 16 | 16 | 32 | 32 | 16 | 32 | 8 | 16 | 8 | 64 | MFC (Candida albicans [20]): 32 µM; MIC95 (Candida parapsilosis [21]): > 64 µM; MIC95 (Staphylococcus aureus [22]): 8 µM; MIC (Escherichia coli [23]): 8 µM; MFC (Candida albicans [24]): 32 µM; MFC (Candida albicans [25]): 32 µM; MFC (Candida tropicalis [26]): 8 µM; MFC (Candida albicans [27]): 32 µM; MIC95 (Escherichia coli [28]): 8 µM; MIC95 (Pichia kudriavzevii): 4 µM; MIC95 (Candida tropicalis [29]): 4 µM; MFC (Candida albicans [30]): 32 µM |
| H-IIRRIRRII-NH2 | 64 | 64 | 32 | 64 | > 64 | 64 | 70 to 80 | > 64 | 64 | > 64 | 64 | > 64 | 64 | > 64 | 64 | > 64 | 32 | 64 | > 64 | > 64 | MFC (Candida albicans [20]): > 64 µM; MIC95 (Candida parapsilosis [21]): > 64 µM; MIC95 (Staphylococcus aureus [22]): 64 µM; MIC (Escherichia coli [23]): 32 µM; MFC (Candida albicans [24]): > 64 µM; MFC (Candida albicans [25]): > 64 µM; MFC (Candida tropicalis [26]): 8 µM; MFC (Candida albicans [27]): > 64 µM; MIC95 (Escherichia coli [28]): 16 µM; MIC95 (Pichia kudriavzevii): 16 µM; MIC95 (Candida tropicalis [29]): 4 µM; MFC (Candida albicans [30]): 64 µM |
| H-LLRRLRRLL-NH2 | 16 | 64 | 16 | 32 | > 64 | 32 | 70 to 80 | 16 | 64 | > 64 | 32 | 32 | 64 | 64 | 64 | > 64 | 16 | 64 | 32 | 64 | MFC (Candida albicans [20]): > 64 µM; MIC95 (Candida parapsilosis [21]): > 64 µM; MIC95 (Staphylococcus aureus [22]): 64 µM; MIC (Escherichia coli [23]): 16 µM; MFC (Candida albicans [24]): 32 µM; MFC (Candida albicans [25]): > 64 µM; MFC (Candida tropicalis [26]): 8 µM; MFC (Candida albicans [27]): 4 µM; MIC95 (Escherichia coli [28]): 16 µM; MIC95 (Pichia kudriavzevii): 8 µM; MIC95 (Candida tropicalis [29]): 4 µM; MFC (Candida albicans [30]): 32 µM |
